The results in this text go back to ChEMBL document CHEMBL1649568, “Efficacy of aerosol MP-376, a levofloxacin inhalation solution, in models of mouse lung infection due to Pseudomonas aeruginosa” (Antimicrob Agents Chemother, 2009).

In general, MIC refers to the smallest concentration in the dilution series that meets the test's criterion for growth inhibition. A high value points to a need for much substance.

In data set [1] the test system is Pseudomonas aeruginosa. Put plainly: Antimicrobial activity against Pseudomonas aeruginosa ATCC 27853 by broth microdilution method. Type of data set: functional. The method in brief:
(§1)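 Broth microdilution per CLSI. Inoculum 5 × 10⁵ CFU/ml, twofold dilutions of antibiotic in medium, 24 h at 35°C. Growth read at 600 nm and by eye with a reading mirror. MIC is the lowest concentration with no visible growth.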
Background: In broth dilution the organism is exposed to a series of concentrations in liquid medium.

Data set [2] concerns Pseudomonas aeruginosa. Kind of data set: Antimicrobial activity against Pseudomonas aeruginosa isolate NH57388A by broth microdilution method. Type of data set: functional. The method in brief:
as §1

Data set [3] deals with Pseudomonas aeruginosa. Kind of data set: Antimicrobial activity against Pseudomonas aeruginosa ATCC 27853 infected in Swiss neutropenic mouse assessed as mouse survival rate at 400 mg/kg BID administered 24 hrs post infection through aerosol. Type of data set: functional. In outline:
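Female Swiss mice were made neutropenic (cyclophosphamide 150 mg/kg i.p., days 1 and 3) and infected intratracheally on day 4 with ATCC 27853, 0.05 ml at ca. 1–6 × 10⁵ CFU/ml. Aerosol via microsprayer to the bifurcation (50 µl) under isoflurane, twice daily for 48 h from 24 h postinfection. Survival observed to 9 days postinfection, n = 10.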

Data set [4] is filed under the species Mus musculus. Kind of data set: Toxicity in Pseudomonas aeruginosa ATCC 27853 infected Swiss mouse. It counts as functional.
The subject of data set [5] is Pseudomonas aeruginosa. Kind of data set: Antimicrobial activity against Pseudomonas aeruginosa NH57388A infected in Swiss neutropenic mouse assessed as lung bacterial load at 15 mg/kg, ip BID administered 24 hrs post infection (reference value: 8.89 logCFU). It counts as functional. To be noted: route intraperitoneal.
Data set [6] deals with Mus musculus. Put plainly: Cmax in mouse at 60 mg/kg, administered as single dose through aerosol. Type of data set: ADME, organism-based. The arrangement: dose 60 mg/kg. To be noted: in vivo, inhaled_or_intranasal.
For data set [7], the system named is Pseudomonas aeruginosa. Put plainly: Antimicrobial activity against Pseudomonas aeruginosa NH57388A infected in Swiss neutropenic mouse assessed as lung bacterial load at 60 mg/kg, ip BID administered 24 hrs post infection (reference value: 8.89 logCFU). Type of data set: functional. To be noted: route intraperitoneal.
The subject of data set [8] is Pseudomonas aeruginosa. Put plainly: Antimicrobial activity against Pseudomonas aeruginosa ATCC 27853 infected in Swiss neutropenic mouse assessed as reduction in lung bacterial load at 63 mg/kg, ip BID administered 24 hrs post infection. It counts as functional. As to conditions: route intraperitoneal. The method in brief:
(§2)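 Female Swiss mice (5–6 wk) made neutropenic with cyclophosphamide 150 mg/kg i.p. on days 1 and 3. On day 4, intratracheal instillation of 0.05 ml strain ATCC 27853 suspension at ca. 1–6 × 10⁵ CFU/ml. From 24 h postinfection, two i.p. doses over 24 h, n = 8. Lungs taken 12–16 h after the last dose, homogenized in saline and plated; mean log CFU/lung compared with an untreated baseline group.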

Data set [9] has as its system Pseudomonas aeruginosa. Put plainly: Antimicrobial activity against Pseudomonas aeruginosa ATCC 27853 infected in Swiss neutropenic mouse assessed as reduction in lung bacterial load at 32 mg/kg, ip BID administered 24 hrs post infection. Type of data set: functional. To be noted: route intraperitoneal. The method in brief:
as §2

In data set [10] the test system is Mus musculus. Put plainly: Cmax in mouse at 60 mg/kg, ip administered as single dose. As to conditions: in vivo. Also on record: dose 60 mg/kg, route intraperitoneal. It counts as ADME, organism-based.
The test system of data set [11] is Pseudomonas aeruginosa. Put plainly: Antimicrobial activity against Pseudomonas aeruginosa NH57388A infected in Swiss neutropenic mouse assessed as lung bacterial load at 30 mg/kg, ip BID administered 24 hrs post infection (reference value: 8.89 logCFU). It counts as functional. To be noted: route intraperitoneal.
Data set [12] deals with Pseudomonas aeruginosa. Kind of data set: Antimicrobial activity against Pseudomonas aeruginosa ATCC 27853 infected in Swiss neutropenic mouse assessed as reduction in lung bacterial load at […], ip BID administered 24 hrs post infection. Type of data set: functional. As to conditions: route intraperitoneal.
Data set [13] concerns Pseudomonas aeruginosa. Kind of data set: Antimicrobial activity against Pseudomonas aeruginosa ATCC 27853 infected in Swiss neutropenic mouse assessed as mouse survival rate at 60 mg/kg BID administered 24 hrs post infection through aerosol.
In data set [14] the test system is Pseudomonas aeruginosa. Kind of data set: Bactericidal activity against Pseudomonas aeruginosa NH57388A infected in Swiss neutropenic mouse assessed as reduction in lung bacterial load at 60 mg/kg BID administered 24 hrs post infection through aerosol. Type of data set: functional. In outline: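 In the chronic alginate-embedded NH57388A lung infection (cyclophosphamide 150 mg/kg i.p. once, 4 days before; about 10⁸ CFU/ml inoculum), mice got aerosol doses by microsprayer (50 µl, isoflurane) twice daily for 3 days from 24 h postinfection. Lungs homogenized and plated 12–16 h after the final dose; log CFU/lung.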

SMILES strings stand for the structures. In brackets after ≈: the same amount, converted by molar mass.

Take `C[C@H]1[C@H](NC(=O)/C(=N\OC(C)(C)C(=O)O)c2csc(N)n2)C(=O)N1S(=O)(=O)O` [AZTREONAM]: the MIC in data set [1] and in [2] was 4 µg/mL (≈ 9.19 µM) in each case. Also, the Activity in data set [3] worked out at 20%. The MTD in data set [4] was 400 mg/kg.

`C[C@H]1COc2c(N3CCN(C)CC3)c(F)cc3c(=O)c(C(=O)O)cn1c23.C[C@H]1COc2c(N3CCN(C)CC3)c(F)cc3c(=O)c(C(=O)O)cn1c23.O` [LEVOFLOXACIN]: the log10cfu amounted to 7.83 in [5]; 4.93 in data set [7]; 2.7 in [8]; 0.65 in data set [9]; 5.73 in [11]; 3.5 in data set [12]. For the same compound, the Cmax was found to be 550 mg/kg in data set [6] and 18.6 mg/kg in [10].

As to `NC[C@H]1O[C@H](O[C@H]2[C@H](O)[C@@H](O[C@H]3O[C@H](CO)[C@@H](O)[C@H](N)[C@H]3O)[C@H](N)C[C@@H]2N)[C@H](N)C[C@@H]1O` [TOBRAMYCIN], the MIC in data set [1] was determined as 0.25 µg/mL (≈ 0.535 µM); in data set [2], 0.5 µg/mL (≈ 1.07 µM). The Activity in [13] is 60%. In data set [14], the log10cfu worked out at 2.9. For the same compound, in data set [4], the MTD was found to be 60 mg/kg.
